Values after ≈ are worked out from the molar mass of the structure shown.
Key:
[1] = target: T1, Hepatocyte growth factor receptor (Homo sapiens, UniProt P08581); assay: Inhibition of GST tagged c-Met expressed in High Five cells
Target sequence in this assay (P08581 whole entry): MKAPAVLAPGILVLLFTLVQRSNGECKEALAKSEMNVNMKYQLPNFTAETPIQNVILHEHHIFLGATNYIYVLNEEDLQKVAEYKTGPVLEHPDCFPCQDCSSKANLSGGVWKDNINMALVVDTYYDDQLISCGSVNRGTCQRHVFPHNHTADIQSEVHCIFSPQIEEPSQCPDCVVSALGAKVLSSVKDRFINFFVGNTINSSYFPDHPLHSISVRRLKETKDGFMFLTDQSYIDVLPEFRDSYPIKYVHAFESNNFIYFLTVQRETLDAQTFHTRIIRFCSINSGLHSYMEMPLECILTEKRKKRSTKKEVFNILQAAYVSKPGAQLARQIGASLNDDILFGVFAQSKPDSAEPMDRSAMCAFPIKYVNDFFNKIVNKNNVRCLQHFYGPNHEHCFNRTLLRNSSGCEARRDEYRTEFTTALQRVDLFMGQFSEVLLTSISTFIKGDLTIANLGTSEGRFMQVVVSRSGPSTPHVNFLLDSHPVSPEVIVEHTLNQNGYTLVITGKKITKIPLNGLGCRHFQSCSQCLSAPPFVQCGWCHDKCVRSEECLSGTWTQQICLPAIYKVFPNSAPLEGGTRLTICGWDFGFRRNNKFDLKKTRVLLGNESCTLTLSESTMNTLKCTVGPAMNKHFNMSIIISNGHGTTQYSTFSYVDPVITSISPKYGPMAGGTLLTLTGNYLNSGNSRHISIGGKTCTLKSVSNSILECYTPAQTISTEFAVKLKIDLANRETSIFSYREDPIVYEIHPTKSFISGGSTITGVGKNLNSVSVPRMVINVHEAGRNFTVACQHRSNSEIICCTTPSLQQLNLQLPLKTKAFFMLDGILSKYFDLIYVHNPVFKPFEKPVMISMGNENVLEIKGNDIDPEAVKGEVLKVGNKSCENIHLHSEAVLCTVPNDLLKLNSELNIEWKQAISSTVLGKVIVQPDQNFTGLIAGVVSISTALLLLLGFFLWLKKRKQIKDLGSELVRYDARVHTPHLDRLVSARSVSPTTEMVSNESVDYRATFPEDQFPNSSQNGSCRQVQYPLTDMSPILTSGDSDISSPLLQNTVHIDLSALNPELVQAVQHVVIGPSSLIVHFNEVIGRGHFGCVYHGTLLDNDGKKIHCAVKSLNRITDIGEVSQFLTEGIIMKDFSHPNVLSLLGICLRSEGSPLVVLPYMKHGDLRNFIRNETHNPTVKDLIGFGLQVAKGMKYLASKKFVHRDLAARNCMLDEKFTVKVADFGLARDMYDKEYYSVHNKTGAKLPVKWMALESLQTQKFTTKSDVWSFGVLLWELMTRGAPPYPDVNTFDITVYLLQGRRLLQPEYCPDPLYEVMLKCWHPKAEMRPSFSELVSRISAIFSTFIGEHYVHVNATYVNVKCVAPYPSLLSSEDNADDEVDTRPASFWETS

[2] = target: T2, Vascular endothelial growth factor receptor 2 (Homo sapiens, UniProt P35968); assay: Inhibition of GST tagged VEGFR2 expressed in Sf9 cells
Outline: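 GST-fused VEGFR2 catalytic domain, baculovirus-expressed in Sf9 cells (MOI 0.1), glutathione-agarose purified; 5 nM enzyme preincubated with inhibitor and Mg-ATP on ice 4 min, then reacted on immobilized poly(Glu4,Tyr) at 30 °C for 10 min in 60 mM Hepes pH 7.5, MgCl2/MnCl2; ATP 0.6 (2× Km); Eu anti-phosphotyrosine TR-fluorescence; seven concentrations in triplicate, four-parameter IC50 fit.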

[3] = target: T1, Hepatocyte growth factor receptor; assay: Inhibition of TPR-Met fusion protein assessed as Y1230-34-35 phosphorylation
Target sequence in this assay (P08581 25-1390 limits assumed): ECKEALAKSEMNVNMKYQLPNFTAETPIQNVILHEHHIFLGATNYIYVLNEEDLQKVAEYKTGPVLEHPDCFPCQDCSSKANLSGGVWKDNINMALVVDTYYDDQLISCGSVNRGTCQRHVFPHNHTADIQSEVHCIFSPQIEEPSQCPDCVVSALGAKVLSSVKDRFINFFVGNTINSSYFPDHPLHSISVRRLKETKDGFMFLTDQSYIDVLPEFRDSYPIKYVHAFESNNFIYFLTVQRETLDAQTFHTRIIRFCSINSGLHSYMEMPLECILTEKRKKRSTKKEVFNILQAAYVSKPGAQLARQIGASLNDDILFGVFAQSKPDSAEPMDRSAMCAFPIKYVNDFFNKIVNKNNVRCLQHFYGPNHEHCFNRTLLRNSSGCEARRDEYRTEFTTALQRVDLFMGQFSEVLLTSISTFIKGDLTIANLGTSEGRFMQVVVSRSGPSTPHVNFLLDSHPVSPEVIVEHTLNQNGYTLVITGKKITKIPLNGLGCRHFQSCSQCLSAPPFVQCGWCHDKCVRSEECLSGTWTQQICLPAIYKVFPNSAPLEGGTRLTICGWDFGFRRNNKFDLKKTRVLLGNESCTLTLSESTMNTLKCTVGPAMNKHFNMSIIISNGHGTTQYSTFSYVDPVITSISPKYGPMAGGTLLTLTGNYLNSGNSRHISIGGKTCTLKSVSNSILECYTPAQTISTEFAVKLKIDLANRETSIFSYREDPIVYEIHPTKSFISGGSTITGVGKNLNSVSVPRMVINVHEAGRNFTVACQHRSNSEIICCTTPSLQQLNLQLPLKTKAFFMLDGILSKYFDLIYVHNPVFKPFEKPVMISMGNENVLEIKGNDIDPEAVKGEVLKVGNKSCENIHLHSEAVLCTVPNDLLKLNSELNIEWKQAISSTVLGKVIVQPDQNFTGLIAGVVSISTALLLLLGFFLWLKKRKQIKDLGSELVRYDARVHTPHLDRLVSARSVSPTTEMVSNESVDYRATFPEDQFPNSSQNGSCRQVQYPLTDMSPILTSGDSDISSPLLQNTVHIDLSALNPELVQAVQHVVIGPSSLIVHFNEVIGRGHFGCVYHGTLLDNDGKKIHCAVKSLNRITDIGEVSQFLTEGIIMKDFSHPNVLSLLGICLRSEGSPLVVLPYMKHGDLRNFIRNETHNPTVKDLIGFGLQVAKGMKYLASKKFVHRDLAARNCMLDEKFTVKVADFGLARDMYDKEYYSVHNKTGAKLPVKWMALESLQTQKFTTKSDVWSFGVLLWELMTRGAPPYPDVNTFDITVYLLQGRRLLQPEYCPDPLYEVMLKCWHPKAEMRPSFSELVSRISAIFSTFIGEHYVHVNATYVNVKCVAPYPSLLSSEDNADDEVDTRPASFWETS

[4] = Solubility of compound; format: physicochemical
[5] = target: Receptor-type tyrosine-protein kinase FLT3 (Homo sapiens) (UniProt P36888); assay: Inhibition of Flt3 at 100 nM
Outline: (§1)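 Radiometric protein kinase assays run through an outsourced kinase selectivity screening service; test agent at 100 nM, percent inhibition of each enzyme reported.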

MKN-45 = assay: Antitumor activity in human MKN45 cells xenografted mouse assessed as tumor growth inhibition at 20 mg/kg, po once daily after 13 days; format: functional; settings: MKN-45, 312 h, read-out: TGI
Outline: (§2)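 Human tumor xenografts in mice; test agent given orally at 20 mg/kg once daily; efficacy expressed as percent tumor growth inhibition.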

[6] = target: Tyrosine-protein kinase ABL1 (Homo sapiens) (UniProt P00519); assay: Inhibition of Abl at 100 nM
Outline: as §1

[7] = target: Mast/stem cell growth factor receptor Kit (Homo sapiens) (UniProt P10721); assay: Inhibition of c-Kit at 100 nM
Outline: as §1

[8] = Half life in Sprague-Dawley rat at 2.5 mg/kg, iv; format: ADME, organism-based; parameters: dose 2.5 mg/kg, route intravenous; settings: in vivo
Outline: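 Female Sprague–Dawley rats were given a single iv dose of 2.5 mg/kg (four animals) in DMSO. The test material had >95% chromatographic purity. Plasma was analysed by HPLC with triple-quadrupole MS, and PK parameters were calculated from the concentration–time data.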

HCT-116 = assay: Antitumor activity in human HCT116 cells xenografted mouse assessed as tumor growth inhibition at 20 mg/kg, po once daily after 14 days; format: functional; settings: HCT-116, 336 h, read-out: TGI
Outline: as §2

[9] = Cmax in Beagle dog at 5 mg/kg, po; format: ADME, organism-based, Canis lupus familiaris; parameters: dose 5 mg/kg, route oral; settings: in vivo
[10] = Tmax in Beagle dog at 5 mg/kg, po; format: ADME, organism-based, Canis lupus familiaris; parameters: dose 5 mg/kg, route oral; settings: in vivo
[11] = target: T2, Vascular endothelial growth factor receptor 2; assay: Inhibition of human VEGFR2-dependent ERK phosphorylation in HUVEC; format: cell-based
[12] = target: Angiopoietin-1 receptor (Homo sapiens) (UniProt Q02763); assay: Inhibition of Tie2 at 100 nM
Outline: as §1

[13] = target: Tyrosine-protein kinase JAK2 (Homo sapiens) (UniProt O60674); assay: Inhibition of JAK2 at 100 nM
Outline: as §1

[14] = target: Epidermal growth factor receptor (Homo sapiens) (UniProt P00533); assay: Inhibition of EGFR at 100 nM
Outline: as §1

[15] = Volume of distribution at steady state in Beagle dog at 0.8 mg/kg, iv or 5 mg/kg, po; format: ADME, organism-based, Canis lupus familiaris; settings: in vivo, read-out: Vdss
[16] = target: Macrophage-stimulating protein receptor (Homo sapiens) (UniProt Q04912); assay: Inhibition of Ron at 100 nM
Outline: as §1

Cytochrome P450 3A4 = Cytochrome P450 3A4 (Homo sapiens, UniProt P08684); assay: Inhibition of CYP3A4 at 10 uM; format: ADME
HOS-TE85 = assay: Antitumor activity in human MNNGHOS cells xenografted mouse assessed as tumor growth inhibition at 20 mg/kg, po once daily after 26 days; format: functional; settings: HOS-TE85, 624 h, read-out: TGI
Outline: as §2

Canis familiaris [17] = assay: AUC in Beagle dog at 5 mg/kg, po; format: ADME, organism-based, Canis lupus familiaris, Plasma; parameters: dose 5 mg/kg, route oral; settings: in vivo
Canis familiaris [18] = assay: Clearance in Beagle dog at 0.8 mg/kg, iv or 5 mg/kg, po; format: ADME, organism-based, Canis lupus familiaris; settings: in vivo
[19] = target: Glycogen synthase kinase-3 beta (Homo sapiens) (UniProt P49841); assay: Inhibition of GSK3-beta at 100 nM
Outline: as §1

[20] = Oral bioavailability in Sprague-Dawley rat at 5 mg/kg; format: ADME, organism-based; settings: in vivo
Outline: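 An iv reference arm received 2.5 mg/kg (four animals) in DMSO. Plasma was analysed by HPLC-triple-quadrupole MS, and %F was derived from po versus iv exposure.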

[21] = AUC in Sprague-Dawley rat at 5 mg/kg, po; format: ADME, organism-based; parameters: dose 5 mg/kg, route oral; settings: plasma
DU-145 = assay: Antitumor activity in human DU145 cells xenografted mouse assessed as tumor growth inhibition at 20 mg/kg, po once daily after 11 days; format: functional; settings: DU-145, 264 h, read-out: TGI
Outline: as §2

[22] = target: Insulin-like growth factor 1 receptor (Homo sapiens) (UniProt P08069); assay: Inhibition of IGF1R at 100 nM
Outline: as §1

[23] = target: Vascular endothelial growth factor receptor 1 (Homo sapiens) (UniProt P17948); assay: Inhibition of VEGFR1 at 100 nM
Outline: as §1

[24] = target: Vascular endothelial growth factor receptor 3 (Homo sapiens) (UniProt P35916); assay: Inhibition of VEGFR3 at 100 nM
Outline: as §1

[25] = Tmax in Sprague-Dawley rat at 5 mg/kg, po; format: ADME, organism-based; parameters: dose 5 mg/kg, route oral; settings: in vivo
Canis familiaris [26] = assay: Oral bioavailability in Beagle dog at 5 mg/kg; format: ADME, organism-based, Canis lupus familiaris; settings: in vivo
COLO 205 = assay: Antitumor activity in human Colo205 cells xenografted mouse assessed as tumor growth inhibition at 20 mg/kg, po once daily after 16 days; format: functional; settings: COLO 205, 384 h, read-out: TGI
Outline: as §2

[27] = Half life in Beagle dog at 0.8 mg/kg, iv; format: ADME, organism-based, Canis lupus familiaris; parameters: dose 0.8 mg/kg, route intravenous; settings: in vivo
[28] = target: Inhibitor of nuclear factor kappa-B kinase subunit beta (Homo sapiens) (UniProt O14920); assay: Inhibition of IKK-beta at 100 nM
Outline: as §1

[29] = target: High affinity nerve growth factor receptor (Homo sapiens) (UniProt P04629); assay: Inhibition of TrkA at 100 nM
Outline: as §1

[30] = target: Serine/threonine-protein kinase Chk1 (Homo sapiens) (UniProt O14757); assay: Inhibition of CHK1 at 100 nM
Outline: as §1

[31] = Clearance in Sprague-Dawley rat; format: ADME, organism-based; settings: in vivo
[32] = Cmax in Sprague-Dawley rat at 5 mg/kg, po; format: ADME, organism-based; parameters: dose 5 mg/kg, route oral; settings: in vivo
[33] = Volume of distribution at steady state in Sprague-Dawley rat; format: ADME, organism-based; settings: in vivo, read-out: Vdss
[34] = Inhibition of JNK1-alpha-1 at 100 nM
Outline: as §1

T2 sequence (P35968 whole entry, the tested form may be a part): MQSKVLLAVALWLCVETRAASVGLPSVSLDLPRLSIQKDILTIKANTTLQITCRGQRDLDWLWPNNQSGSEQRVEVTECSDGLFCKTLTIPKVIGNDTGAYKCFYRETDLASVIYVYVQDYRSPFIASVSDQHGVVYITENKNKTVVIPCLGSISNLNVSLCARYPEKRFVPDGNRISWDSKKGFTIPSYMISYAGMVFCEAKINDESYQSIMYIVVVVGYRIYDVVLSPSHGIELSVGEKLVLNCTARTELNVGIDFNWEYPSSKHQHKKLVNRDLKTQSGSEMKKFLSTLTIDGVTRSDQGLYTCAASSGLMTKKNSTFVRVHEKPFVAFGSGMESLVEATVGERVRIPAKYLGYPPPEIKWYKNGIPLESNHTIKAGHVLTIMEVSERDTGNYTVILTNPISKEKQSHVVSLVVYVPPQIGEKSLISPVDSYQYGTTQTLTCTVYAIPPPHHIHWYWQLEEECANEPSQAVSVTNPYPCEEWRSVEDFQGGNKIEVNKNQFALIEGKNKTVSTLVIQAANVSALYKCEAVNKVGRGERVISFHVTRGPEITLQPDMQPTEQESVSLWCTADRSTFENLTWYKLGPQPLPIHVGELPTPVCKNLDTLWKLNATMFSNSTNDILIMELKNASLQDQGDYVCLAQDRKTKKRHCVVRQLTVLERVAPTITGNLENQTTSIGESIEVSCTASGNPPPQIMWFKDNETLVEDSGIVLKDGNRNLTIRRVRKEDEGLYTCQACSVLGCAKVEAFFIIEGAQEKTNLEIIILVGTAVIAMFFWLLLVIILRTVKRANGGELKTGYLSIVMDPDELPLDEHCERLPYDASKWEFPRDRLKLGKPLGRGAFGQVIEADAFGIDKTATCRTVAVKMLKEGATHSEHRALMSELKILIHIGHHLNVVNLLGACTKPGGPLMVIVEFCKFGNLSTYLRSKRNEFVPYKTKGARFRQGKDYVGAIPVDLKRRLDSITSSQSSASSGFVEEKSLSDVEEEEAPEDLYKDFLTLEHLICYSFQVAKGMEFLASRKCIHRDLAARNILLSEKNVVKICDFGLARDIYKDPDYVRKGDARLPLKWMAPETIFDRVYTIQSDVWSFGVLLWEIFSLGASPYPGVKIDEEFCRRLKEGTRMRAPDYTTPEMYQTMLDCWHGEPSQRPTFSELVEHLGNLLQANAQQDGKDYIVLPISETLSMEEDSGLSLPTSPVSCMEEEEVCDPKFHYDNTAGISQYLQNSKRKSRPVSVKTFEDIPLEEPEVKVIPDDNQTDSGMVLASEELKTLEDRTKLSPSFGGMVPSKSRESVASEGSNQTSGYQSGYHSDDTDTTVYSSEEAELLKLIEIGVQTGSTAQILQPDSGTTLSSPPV
Sequence of Glycogen synthase kinase-3 beta (Homo sapiens) (P49841 whole entry, looked up): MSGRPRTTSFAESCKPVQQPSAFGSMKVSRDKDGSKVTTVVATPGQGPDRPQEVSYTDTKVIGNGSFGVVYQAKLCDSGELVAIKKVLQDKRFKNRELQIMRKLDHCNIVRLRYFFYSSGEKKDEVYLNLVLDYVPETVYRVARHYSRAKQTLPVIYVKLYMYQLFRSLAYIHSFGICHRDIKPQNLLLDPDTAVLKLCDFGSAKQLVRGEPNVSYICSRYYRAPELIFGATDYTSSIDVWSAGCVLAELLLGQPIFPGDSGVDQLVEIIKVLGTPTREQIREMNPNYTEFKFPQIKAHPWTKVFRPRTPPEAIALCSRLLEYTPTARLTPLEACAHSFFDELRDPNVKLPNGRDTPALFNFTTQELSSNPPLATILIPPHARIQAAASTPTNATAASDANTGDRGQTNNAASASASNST
Sequence of Cytochrome P450 3A4 (P08684 whole entry): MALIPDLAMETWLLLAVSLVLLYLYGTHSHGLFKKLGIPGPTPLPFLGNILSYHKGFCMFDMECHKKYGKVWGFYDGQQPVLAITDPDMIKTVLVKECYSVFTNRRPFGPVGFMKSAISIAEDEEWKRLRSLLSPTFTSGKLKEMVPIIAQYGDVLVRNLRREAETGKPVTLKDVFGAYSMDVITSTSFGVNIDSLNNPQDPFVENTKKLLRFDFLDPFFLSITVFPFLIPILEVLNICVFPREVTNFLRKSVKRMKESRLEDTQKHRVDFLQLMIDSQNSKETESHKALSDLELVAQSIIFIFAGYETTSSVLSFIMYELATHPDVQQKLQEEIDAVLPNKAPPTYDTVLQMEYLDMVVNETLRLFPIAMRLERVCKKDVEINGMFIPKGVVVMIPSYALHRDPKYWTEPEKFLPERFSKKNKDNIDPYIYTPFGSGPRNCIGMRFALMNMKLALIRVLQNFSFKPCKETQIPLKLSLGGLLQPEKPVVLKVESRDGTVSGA

O=C(Cc1ccccc1)NC(=S)Nc1ccc(Oc2ccnc3cc(-c4nccs4)sc23)c(F)c1
IC50 [1]: 65 nM | IC50 [2]: 17 nM | IC50 [3]: 28 nM

Cn1cc(-c2cc3nccc(Oc4ccc(NC(=S)NC(=O)Cc5ccccc5)cc4F)c3s2)cn1
IC50 [1]: 24 nM | IC50 [2]: 25 nM

O=C(Cc1ccccc1)NC(=S)Nc1ccc(Oc2ccnc3cc(-c4ncccn4)sc23)c(F)c1
IC50 [2]: 94 nM

O=C(Cc1ccccc1)NC(=S)Nc1ccc(Oc2ccnc3cc(C(=O)N4CCOCC4)sc23)c(F)c1
IC50 [1]: 125 nM | IC50 [2]: 289 nM

COC(=O)c1cc2nccc(Oc3ccc(NC(=S)NC(=O)Cc4ccccc4)cc3F)c2s1
IC50 [2]: 90 nM

CN1CCN(C(=O)c2cc3nccc(Oc4ccc(NC(=S)NC(=O)Cc5ccccc5)cc4F)c3s2)CC1
IC50 [1]: 193 nM | IC50 [2]: 344 nM

O=C(Cc1ccccc1)NC(=S)Nc1ccc(Oc2ccnc3ccsc23)c(F)c1
IC50 [2]: 1130 nM

CC(O)c1cc2nccc(Oc3ccc(NC(=S)NC(=O)Cc4ccccc4)cc3F)c2s1 (configuration not stated)
IC50 [2]: 561 nM

O=C(Cc1ccccc1)NC(=S)Nc1ccc(Oc2ccnc3cc(-c4cccnc4)sc23)c(F)c1
IC50 [2]: 113 nM

CSc1cc2nccc(Oc3ccc(NC(=S)NC(=O)Cc4ccccc4)cc3F)c2s1
IC50 [2]: 346 nM

CCn1cnc(-c2cc3nccc(Oc4ccc(NC(=S)NC(=O)Cc5ccccc5)cc4F)c3s2)c1
IC50 [1]: 52 nM | IC50 [2]: 11 nM | IC50 [3]: 22 nM

O=C(Cc1ccccc1)NC(=S)Nc1ccc(Oc2ccnc3cc(-c4ccccn4)sc23)c(F)c1
IC50 [2]: 17 nM

O=C(Cc1ccccc1)NC(=S)Nc1ccc(Oc2ccnc3cc(-c4cccs4)sc23)c(F)c1
IC50 [2]: 32 nM

CCN(CC)C(=O)c1cc2nccc(Oc3ccc(NC(=S)NC(=O)Cc4ccccc4)cc3F)c2s1
IC50 [1]: 114 nM | IC50 [2]: 386 nM

O=C(Cc1ccccc1)NC(=S)Nc1ccc(Oc2ccnc3cc(C(=O)c4ccco4)sc23)c(F)c1
IC50 [1]: 130 nM | IC50 [2]: 127 nM

CCn1ccnc1-c1cc2nccc(Oc3ccc(NC(=S)NC(=O)Cc4ccccc4)cc3F)c2s1
IC50 [1]: 108 nM | IC50 [2]: 25 nM | IC50 [3]: 35 nM

O=C(Cc1ccccc1)NC(=S)Nc1ccc(Oc2ccnc3cc(C(=O)N4CCCC4)sc23)c(F)c1
IC50 [1]: 54 nM | IC50 [2]: 9 nM

NC(=O)c1cc2nccc(Oc3ccc(NC(=S)NC(=O)Cc4ccccc4)cc3F)c2s1
IC50 [2]: 129 nM

CN(C)C(=O)c1cc2nccc(Oc3ccc(NC(=S)NC(=O)Cc4ccccc4)cc3F)c2s1
IC50 [2]: 19 nM

O=C(Cc1ccccc1)NC(=S)Nc1ccc(Oc2ccnc3cc(-c4cncnc4)sc23)c(F)c1
IC50 [1]: 63 nM | IC50 [2]: 175 nM | IC50 [3]: 5000 nM

Cn1ccnc1-c1cc2nccc(Oc3ccc(NC(=S)NC(=O)Cc4ccccc4)cc3F)c2s1
IC50 [2]: 10 nM | solubility [4]: 1.7 µg/mL (≈ 3.28 µM)

COc1cc2nccc(Oc3ccc(NC(=S)NC(=O)Cc4ccccc4)cc3F)c2cc1OC
IC50 [2]: 32 nM

Cn1cnc(-c2cc3nccc(Oc4ccc(NC(=S)NC(=O)Cc5ccccc5)cc4F)c3s2)c1
inhibition [5]: 96% | inhibition in vivo at 20 mg/kg (MKN-45): 94% | inhibition [6]: 91% | inhibition [7]: 92% | half-life [8]: 1.2 h | inhibition in vivo at 20 mg/kg (HCT-116): 41% | Cmax [9]: 210 nM | Tmax [10]: 1.1 h | IC50 [11]: 30 nM | inhibition [12]: 81% | inhibition [13]: < 5% | inhibition [14]: < 5% | Vd [15]: 1.5 L/kg | inhibition [16]: 80% | Inhibition (Cytochrome P450 3A4): Not Active | inhibition in vivo at 20 mg/kg (HOS-TE85): 61% | AUC (Canis familiaris [17]): 0.74 µM·h | IC50 [2]: 10 nM | CL (Canis familiaris [18]): 18.3 mL/min/kg | inhibition [19]: < 5% | bioavailability [20]: 12% | AUC [21]: 0.74 µM·h | inhibition in vivo at 20 mg/kg (DU-145): 57% | inhibition [22]: < 5% | inhibition [23]: 91% | inhibition [24]: 100% | Tmax [25]: 3.5 h | F (Canis familiaris [26]): 42% | inhibition in vivo at 20 mg/kg (COLO 205): 41% | half-life [27]: 5.8 h | inhibition [28]: < 5% | IC50 [3]: 12 nM | inhibition [29]: 99% | inhibition [30]: < 5% | clearance [31]: 5.5 mL/min/kg | Cmax [32]: 140 nM | Vd [33]: 0.25 L/kg | solubility [4]: 30 µg/mL (≈ 58 µM) | inhibition [34]: < 5%

Cn1ncnc1-c1cc2nccc(Oc3ccc(NC(=S)NC(=O)Cc4ccccc4)cc3F)c2s1
IC50 [1]: 69 nM | IC50 [2]: 28 nM | IC50 [3]: 20 nM

O=C(Cc1ccccc1)NC(=S)Nc1ccc(Oc2ccnc3cc(-c4nncs4)sc23)c(F)c1
IC50 [1]: 60 nM | IC50 [2]: 145 nM

O=C(Cc1ccccc1)NC(=S)Nc1ccc(Oc2ccnc3cc(-c4ccoc4)sc23)c(F)c1
IC50 [1]: 74 nM | IC50 [2]: 593 nM

CNC(=O)c1cc2nccc(Oc3ccc(NC(=S)NC(=O)Cc4ccccc4)cc3F)c2s1
IC50 [2]: 133 nM

Cn1cccc1-c1cc2nccc(Oc3ccc(NC(=S)NC(=O)Cc4ccccc4)cc3F)c2s1
IC50 [1]: 49 nM | IC50 [2]: 31 nM | IC50 [3]: 108 nM

— ChEMBL document CHEMBL1145636, “Discovery of a novel and potent series of thieno[3,2-b]pyridine-based inhibitors of c-Met and VEGFR2 tyrosine kinases” (Bioorg Med Chem Lett, 2008)
